≈ marks a conversion by molar mass, not a printed value.
Columns and labels:
Assay type in all cases: functional
[1] = system: Staphylococcus aureus; test: Antimicrobial activity against Staphylococcus aureus after 24 hrs by broth microdilution method
How it was run: (§1)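 Broth microdilution following NCCLS M7-A4; ATCC strains and clinical isolates from a provincial hospital.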

[2] = system: Staphylococcus epidermidis; test: Antimicrobial activity against Staphylococcus epidermidis after 24 hrs by broth microdilution method; how it was run: as §1
[3] = system: Staphylococcus aureus; test: Antimicrobial activity against methicillin-resistant Staphylococcus aureus after 24 hrs by broth microdilution method
How it was run: (§2)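 Broth microdilution following NCCLS M7-A4, using ATCC strains and clinical isolates from a provincial hospital.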

[4] = system: Escherichia coli; test: Antimicrobial activity against Escherichia coli isolate 2 after 24 hrs by broth microdilution method; conditions: isolate 2, 24 h; how it was run: as §1
[5] = system: Staphylococcus aureus; test: Antimicrobial activity against methicillin-susceptible Staphylococcus aureus after 24 hrs by broth microdilution method; how it was run: as §1
[6] = system: Escherichia coli; test: Antimicrobial activity against Escherichia coli isolate 1 after 24 hrs by broth microdilution method; conditions: isolate 1, 24 h; how it was run: as §1
[7] = system: Streptococcus pneumoniae; test: Antimicrobial activity against penicillin-resistant Streptococcus pneumoniae after 24 hrs by broth microdilution method; how it was run: as §2
[8] = system: Staphylococcus epidermidis; test: Antimicrobial activity against methicillin-resistant Staphylococcus epidermidis after 24 hrs by broth microdilution method; how it was run: as §2
[9] = system: Staphylococcus epidermidis; test: Antimicrobial activity against methicillin-susceptible Staphylococcus epidermidis after 24 hrs by broth microdilution method; how it was run: as §1
[10] = system: Enterococcus faecalis; test: Antimicrobial activity against Enterococcus faecalis after 24 hrs by broth microdilution method; how it was run: as §1
[11] = system: Moraxella catarrhalis; test: Antimicrobial activity against Moraxella catarrhalis after 24 hrs by broth microdilution method; how it was run: as §1

Row | SMILES | MIC [1] [µg/mL] | MIC [2] [µg/mL] | MIC [3] [µg/mL] | MIC [4] [µg/mL] | MIC [5] [µg/mL] | MIC [6] [µg/mL] | MIC [7] [µg/mL] | MIC [8] [µg/mL] | MIC [9] [µg/mL] | MIC [10] [µg/mL] | MIC [11] [µg/mL]
1 | O=CN(O)C[C@@H](CC1CCCC1)C(=O)N1CC=C[C@H]1C(=O)Nc1ccc(F)cn1 | 0.25 (≈ 0.618 µM) | 0.125 (≈ 0.309 µM) | 0.125 (≈ 0.309 µM) | 16 (≈ 39.6 µM) | 0.5 (≈ 1.24 µM) | 32 (≈ 79.1 µM) |  |  |  |  | 
2 | CCCC[C@H](CN(O)C=O)C(=O)N1CC=C[C@H]1C(=O)Nc1ccccn1 | 0.125 (≈ 0.347 µM) | 0.5 (≈ 1.39 µM) | 0.125 (≈ 0.347 µM) | 32 (≈ 88.8 µM) | 1 (≈ 2.77 µM) | > 64 |  |  |  |  | 
3 | Cc1cnc(NC(=O)[C@@H]2C[C@H](F)CN2C(=O)[C@H](CC2CCCC2)CN(O)C=O)s1 | 1 (≈ 2.34 µM) |  | 0.5 (≈ 1.17 µM) |  | 0.5 (≈ 1.17 µM) |  | 0.03 (≈ 0.0703 µM) | 1 (≈ 2.34 µM) | 0.125 (≈ 0.293 µM) | > 16 | 0.125 (≈ 0.293 µM)
4 | C=C1C[C@@H](C(=O)Nc2ccc(F)cc2)N(C(=O)[C@H](CCCC)CN(O)C=O)C1 | 0.5 (≈ 1.28 µM) | 0.5 (≈ 1.28 µM) | 0.25 (≈ 0.639 µM) | 64 (≈ 163 µM) | 2 (≈ 5.11 µM) | 64 (≈ 163 µM) |  |  |  |  | 
5 | O=CN(O)C[C@@H](CC1CCCC1)C(=O)N1CC=C[C@H]1C(=O)N1CCOCC1 | 64 (≈ 169 µM) | 64 (≈ 169 µM) | 32 (≈ 84.3 µM) | > 64 | 64 (≈ 169 µM) | > 64 |  |  |  |  | 
6 | CCCC[C@H](CN(O)C=O)C(=O)N1CC=C[C@H]1C(=O)Nc1nnc(C(F)(F)F)s1 | 32 (≈ 73.5 µM) | 16 (≈ 36.7 µM) | 8 (≈ 18.4 µM) | > 64 | 16 (≈ 36.7 µM) | > 64 |  |  |  |  | 
7 | C[C@H]1C[C@@H](C(=O)Nc2ccc(F)c[n+]2[O-])N(C(=O)[C@H](CC2CCCC2)CN(O)C=O)C1 | 0.5 (≈ 1.15 µM) |  | 0.5 (≈ 1.15 µM) |  | 0.5 (≈ 1.15 µM) |  | 0.03 (≈ 0.0687 µM) | 1 (≈ 2.29 µM) | 1 (≈ 2.29 µM) | 2 (≈ 4.58 µM) | 0.5 (≈ 1.15 µM)
8 | CCCC[C@H](CN(O)C=O)C(=O)N1CC=C[C@H]1C(=O)Nc1ccc([N+](=O)[O-])cc1 | 0.5 (≈ 1.24 µM) | 0.5 (≈ 1.24 µM) | 0.5 (≈ 1.24 µM) | 32 (≈ 79.1 µM) | 2 (≈ 4.95 µM) | > 64 |  |  |  |  | 
9 | O=CN(O)C[C@@H](CC1CCCC1)C(=O)N1[C@H](C(=O)Nc2ccc(F)cn2)C[C@H]2CCCC[C@@H]21 | 4 (≈ 8.69 µM) |  | 4 (≈ 8.69 µM) |  | 4 (≈ 8.69 µM) |  | 0.03 (≈ 0.0651 µM) | 4 (≈ 8.69 µM) | 0.25 (≈ 0.543 µM) | > 16 | 0.03 (≈ 0.0651 µM)
10 | O=CN(O)C[C@@H](CC1CCCC1)C(=O)N1C[C@@H](F)C[C@H]1C(=O)Nc1ccc(F)c[n+]1[O-] | 2 (≈ 4.54 µM) |  | 2 (≈ 4.54 µM) |  | 0.5 (≈ 1.14 µM) |  | 0.03 (≈ 0.0681 µM) | 4 (≈ 9.08 µM) | 0.25 (≈ 0.568 µM) | 8 (≈ 18.2 µM) | 0.25 (≈ 0.568 µM)
11 | C=C1C[C@@H](C(=O)N2CCOCC2)N(C(=O)[C@H](CCCC)CN(O)C=O)C1 | 4 (≈ 10.9 µM) | 8 (≈ 21.8 µM) | 4 (≈ 10.9 µM) | > 64 | 64 (≈ 174 µM) | > 64 |  |  |  |  | 
12 | CCCC[C@H](CN(O)C=O)C(=O)N1CC=C[C@H]1C(=O)Nc1cccc(Br)c1 | 8 (≈ 18.3 µM) | 1 (≈ 2.28 µM) | 0.125 (≈ 0.285 µM) | 16 (≈ 36.5 µM) | 1 (≈ 2.28 µM) | 64 (≈ 146 µM) |  |  |  |  | 
13 | CCCC[C@H](CN(O)C=O)C(=O)N1CC=C[C@H]1C(=O)Nc1ccc(Br)cc1 | 4 (≈ 9.13 µM) | 2 (≈ 4.56 µM) | 0.5 (≈ 1.14 µM) | > 64 | 1 (≈ 2.28 µM) | > 64 |  |  |  |  | 
14 | CCCC[C@H](CN(O)C=O)C(=O)N1CC=C[C@H]1C(=O)NC1CC1 | 64 (≈ 198 µM) | 4 (≈ 12.4 µM) | 2 (≈ 6.18 µM) | 32 (≈ 99 µM) | 32 (≈ 99 µM) | 64 (≈ 198 µM) |  |  |  |  | 
15 | O=C(O)c1cn(C2CC2)c2cc(N3CCNCC3)c(F)cc2c1=O [CIPROFLOXACIN] | 0.5 (≈ 1.51 µM) | 0.25 (≈ 0.754 µM) | 1 (≈ 3.02 µM) | < 0.0312 | 0.5 (≈ 1.51 µM) | < 0.0312 |  |  |  |  | 
16 | C=C1C[C@@H](C(=O)Nc2ccc(F)c[n+]2[O-])N(C(=O)[C@H](CCCC)CN(O)C=O)C1 | 1 (≈ 2.45 µM) | 1 (≈ 2.45 µM) | 0.5 (≈ 1.22 µM) | > 64 | 4 (≈ 9.79 µM) | > 64 |  |  |  |  | 
17 | CCCC[C@H](CN(O)C=O)C(=O)N1CC=C[C@H]1C(=O)Nc1ccccc1Cl | 0.5 (≈ 1.27 µM) | 1 (≈ 2.54 µM) | 0.25 (≈ 0.635 µM) | 64 (≈ 162 µM) | 2 (≈ 5.08 µM) | > 64 |  |  |  |  | 
18 | CCCC[C@H](CN(O)C=O)C(=O)N1CC=C[C@H]1C(=O)Nc1ccccc1 | 4 (≈ 11.1 µM) | 2 (≈ 5.56 µM) | 1 (≈ 2.78 µM) | 64 (≈ 178 µM) | 8 (≈ 22.3 µM) | > 64 |  |  |  |  | 
19 | CCCC[C@H](CN(O)C=O)C(=O)N1CC=C[C@H]1C(=O)N[C@H](C)c1ccccc1 | 4 (≈ 10.3 µM) | 4 (≈ 10.3 µM) | 2 (≈ 5.16 µM) | > 64 | 16 (≈ 41.3 µM) | > 64 |  |  |  |  | 
20 | CCCC[C@H](CN(O)C=O)C(=O)N1CC=C[C@H]1C(=O)Nc1ccccc1Br | 32 (≈ 73 µM) | 8 (≈ 18.3 µM) | 1 (≈ 2.28 µM) | > 64 | 4 (≈ 9.13 µM) | > 64 |  |  |  |  | 
21 | CCCC[C@H](CN(O)C=O)C(=O)N1CC=C[C@H]1C(=O)N1CCOCC1 | > 64 | > 64 | 32 (≈ 90.5 µM) | > 64 | > 64 | > 64 |  |  |  |  | 
22 | CCCC[C@H](CN(O)C=O)C(=O)N1CC=C[C@H]1C(=O)Nc1ccc(Cl)cc1 | 8 (≈ 20.3 µM) | 4 (≈ 10.2 µM) | 1 (≈ 2.54 µM) | > 64 | 2 (≈ 5.08 µM) | > 64 |  |  |  |  | 
23 | CCCC[C@H](CN(O)C=O)C(=O)N1CC=C[C@H]1C(=O)N[C@@H](C)c1ccccc1 | 4 (≈ 10.3 µM) | 8 (≈ 20.6 µM) | 8 (≈ 20.6 µM) | > 64 | 16 (≈ 41.3 µM) | > 64 |  |  |  |  | 
24 | C=C1C[C@@H](C(=O)Nc2ccccc2)N(C(=O)[C@H](CCCC)CN(O)C=O)C1 | 1 (≈ 2.68 µM) | 1 (≈ 2.68 µM) | 0.5 (≈ 1.34 µM) | > 64 | 4 (≈ 10.7 µM) | 64 (≈ 171 µM) |  |  |  |  | 
25 | CCCC[C@H](CN(O)C=O)C(=O)N1CC=C[C@H]1C(=O)Nc1ccc(F)cc1 | 2 (≈ 5.3 µM) | 4 (≈ 10.6 µM) | 1 (≈ 2.65 µM) | 64 (≈ 170 µM) | 2 (≈ 5.3 µM) | > 64 |  |  |  |  | 
26 | CCCC[C@H](CN(O)C=O)C(=O)N1CC=C[C@H]1C(=O)Nc1ccc(OC)cc1 | 0.5 (≈ 1.28 µM) | 2 (≈ 5.14 µM) | 1 (≈ 2.57 µM) | > 64 | 2 (≈ 5.14 µM) | > 64 |  |  |  |  | 
27 | CN[C@H](CC(C)C)C(=O)N[C@H]1C(=O)N[C@@H](CC(N)=O)C(=O)N[C@H]2C(=O)N[C@H]3C(=O)N[C@H](C(=O)N[C@H](C(=O)O)c4cc(O)cc(O)c4-c4cc3ccc4O)[C@H](O)c3ccc(c(Cl)c3)Oc3cc2cc(c3O[C@@H]2O[C@H](CO)[C@@H](O)[C@H](O)[C@H]2O[C@H]2C[C@](C)(N)[C@H](O)[C@H](C)O2)Oc2ccc(cc2Cl)[C@H]1O [VANCOMYCIN] |  |  |  | > 64 |  | > 64 |  |  |  |  | 
28 | C[C@H](NC(=O)[C@@H]1C=CCN1C(=O)[C@H](CC1CCCC1)CN(O)C=O)c1ccccc1 | 4 (≈ 9.67 µM) | 8 (≈ 19.3 µM) | 4 (≈ 9.67 µM) | > 64 | 16 (≈ 38.7 µM) | > 64 |  |  |  |  | 
29 | CC1(C)S[C@@H]2[C@H](NC(=O)Cc3ccccc3)C(=O)N2[C@H]1C(=O)O [PENICILLIN G] | 0.0625 (≈ 0.187 µM) | 2 (≈ 5.98 µM) | 64 (≈ 191 µM) | > 64 | 1 (≈ 2.99 µM) | > 64 |  |  |  |  | 

Reference: ChEMBL document CHEMBL3352487, “Synthesis, antibacterial activity, and biological evaluation of formyl hydroxyamino derivatives as novel potent peptide deformylase inhibitors against drug-resistant bacteria” (Eur J Med Chem, 2014)
